Laboratory results as given in ChEMBL document CHEMBL1944580, “Synthesis of novel sulfonamide-1,2,4-triazoles, 1,3,4-thiadiazoles and 1,3,4-oxadiazoles, as potential antibacterial and antifungal agents. Biological evaluation and conformational analysis studies” (2012).
Values after ≈ are worked out from the molar mass of the structure shown.

Experiments:
Talaromyces funiculosus [1] = experiment: Antifungal activity against Penicillium funiculosum ATCC 36839 treated for 72 hrs followed by sub-cultivated for 5 days by serial dilution method; assay type: functional
Outline: (§1)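 MFC obtained after the 72 h, 28 °C malt-broth microdilution (spore inoculum about 1.0 × 10^5 per well, compounds from 1 mg/ml DMSO). 2 µl was serially subcultured into 100 µl broth per well and incubated a further 5 days at 28 °C. MFC is the lowest concentration with no visible growth, taken as 99.5% killing of the original inoculum.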

Aspergillus fumigatus [2] = experiment: Antifungal activity against Aspergillus fumigatus human isolate after 72 hrs by serial dilution method; assay type: functional
Outline: (§2)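 Modified microdilution MIC. Spores were washed from malt agar cultures with sterile 0.85% saline containing 0.1% Tween 80 and adjusted to about 1.0 × 10^5 per 100 µl well in malt broth. Compounds were dissolved in DMSO (1 mg/ml). Plates incubated 72 h at 28 °C. MIC is the lowest concentration with no visible growth under a binocular microscope. Bifonazole and ketoconazole were the references.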

Micrococcus flavus [3] = experiment: Antibacterial activity against Micrococcus flavus ATCC 10240 after 24 hrs by micro dilution method; assay type: functional; details: ATCC 10240, 24 h
Outline: (§3)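 Microdilution MIC in 96-well plates. Bacterial suspensions adjusted in sterile saline to 1.0 × 10^5 CFU/ml, giving 1.0 × 10^4 cfu per well in LB broth. Compounds tested at up to 1 mg/ml. Plates incubated 24 h. MIC taken as the lowest concentration with no visible growth under a binocular microscope. OD at 655 nm was also read against a blank and the positive control. Streptomycin and ampicillin were the positive controls.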

Aspergillus flavus [4] = experiment: Antifungal activity against Aspergillus flavus ATCC 9643 treated for 72 hrs followed by sub-cultivated for 5 days by serial dilution method; assay type: functional; outline: as §1
Talaromyces funiculosus [5] = experiment: Antifungal activity against Penicillium funiculosum ATCC 36839 after 72 hrs by serial dilution method; assay type: functional; details: ATCC 36839, 72 h; outline: as §2
Aspergillus fumigatus [6] = experiment: Antifungal activity against Aspergillus fumigatus human isolate treated for 72 hrs followed by sub-cultivated for 5 days by serial dilution method; assay type: functional; outline: as §1
Enterobacter cloacae [7] = experiment: Antibacterial activity against Enterobacter cloacae human isolate after 24 hrs by micro dilution method; assay type: functional; outline: as §3
Trichoderma viride [8] = experiment: Antifungal activity against Trichoderma viride IAM 5061 treated for 72 hrs followed by sub-cultivated for 5 days by serial dilution method; assay type: functional; outline: as §1
Pseudomonas aeruginosa [9] = experiment: Antibacterial activity against Pseudomonas aeruginosa ATCC 27853 treated for 24 hrs followed by sub-cultivated for 72 hrs by micro dilution method; assay type: functional
Outline: (§4)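 2 µl from each well was serially subcultured into 100 µl fresh broth per well and incubated a further 72 h. MBC is the lowest concentration with no visible growth, taken as 99.5% killing of the original inoculum. Streptomycin and ampicillin were the positive controls.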

Staphylococcus aureus [10] = experiment: Antibacterial activity against Staphylococcus aureus ATCC 6538 after 24 hrs by micro dilution method; assay type: functional; details: ATCC 6538, 24 h; outline: as §3
Escherichia coli [11] = experiment: Antibacterial activity against Escherichia coli ATCC 35210 after 24 hrs by micro dilution method; assay type: functional; details: ATCC 35210, 24 h; outline: as §3
Listeria monocytogenes [12] = experiment: Antibacterial activity against Listeria monocytogenes NCTC 7973 treated for 24 hrs followed by sub-cultivated for 72 hrs by micro dilution method; assay type: functional; outline: as §4
Staphylococcus aureus [13] = experiment: Antibacterial activity against Staphylococcus aureus ATCC 6538 treated for 24 hrs followed by sub-cultivated for 72 hrs by micro dilution method; assay type: functional; outline: as §4
Bacillus cereus [14] = experiment: Antibacterial activity against Bacillus cereus clinical isolate treated for 24 hrs followed by sub-cultivated for 72 hrs by micro dilution method; assay type: functional; outline: as §4
Enterobacter cloacae [15] = experiment: Antibacterial activity against Enterobacter cloacae human isolate treated for 24 hrs followed by sub-cultivated for 72 hrs by micro dilution method; assay type: functional; outline: as §4
Aspergillus niger [16] = experiment: Antifungal activity against Aspergillus niger ATCC 6275 treated for 72 hrs followed by sub-cultivated for 5 days by serial dilution method; assay type: functional; outline: as §1
Salmonella typhimurium [17] = experiment: Antibacterial activity against Salmonella Typhimurium ATCC 13311 treated for 24 hrs followed by sub-cultivated for 72 hrs by micro dilution method; assay type: functional, Salmonella enterica subsp. enterica serovar Typhimurium; details: Salmonella enterica; outline: as §4
Salmonella typhimurium [18] = experiment: Antibacterial activity against Salmonella Typhimurium ATCC 13311 after 24 hrs by micro dilution method; assay type: functional, Salmonella enterica subsp. enterica serovar Typhimurium; details: Salmonella enterica, ATCC 13311, 24 h; outline: as §3
Aspergillus flavus [19] = experiment: Antifungal activity against Aspergillus flavus ATCC 9643 after 72 hrs by serial dilution method; assay type: functional; details: ATCC 9643, 72 h; outline: as §2
Aspergillus niger [20] = experiment: Antifungal activity against Aspergillus niger ATCC 6275 after 72 hrs by serial dilution method; assay type: functional; details: ATCC 6275, 72 h; outline: as §2
Aspergillus versicolor [21] = experiment: Antifungal activity against Aspergillus versicolor ATCC 11730 treated for 72 hrs followed by sub-cultivated for 5 days by serial dilution method; assay type: functional; outline: as §1
Micrococcus flavus [22] = experiment: Antibacterial activity against Micrococcus flavus ATCC 10240 treated for 24 hrs followed by sub-cultivated for 72 hrs by micro dilution method; assay type: functional; outline: as §4
Escherichia coli [23] = experiment: Antibacterial activity against Escherichia coli ATCC 35210 treated for 24 hrs followed by sub-cultivated for 72 hrs by micro dilution method; assay type: functional; outline: as §4
Fulvia fulva [24] = experiment: Antifungal activity against Fulvia fulva treated for 72 hrs followed by sub-cultivated for 5 days by serial dilution method; assay type: functional; outline: as §1
Penicillium ochrochloron [25] = experiment: Antifungal activity against Penicillium ochrochloron ATCC 9112 after 72 hrs by serial dilution method; assay type: functional; details: ATCC 9112, 72 h; outline: as §2
Penicillium ochrochloron [26] = experiment: Antifungal activity against Penicillium ochrochloron ATCC 9112 treated for 72 hrs followed by sub-cultivated for 5 days by serial dilution method; assay type: functional; outline: as §1
Aspergillus versicolor [27] = experiment: Antifungal activity against Aspergillus versicolor ATCC 11730 after 72 hrs by serial dilution method; assay type: functional; details: ATCC 11730, 72 h; outline: as §2
Pseudomonas aeruginosa [28] = experiment: Antibacterial activity against Pseudomonas aeruginosa ATCC 27853 after 24 hrs by micro dilution method; assay type: functional; details: ATCC 27853, 24 h; outline: as §3
Listeria monocytogenes [29] = experiment: Antibacterial activity against Listeria monocytogenes NCTC 7973 after 24 hrs by micro dilution method; assay type: functional; details: NCTC 7973, 24 h; outline: as §3
Trichoderma viride [30] = experiment: Antifungal activity against Trichoderma viride IAM 5061 after 72 hrs by serial dilution method; assay type: functional; details: IAM 5061, 72 h; outline: as §2
Fulvia fulva [31] = experiment: Antifungal activity against Fulvia fulva after 72 hrs by serial dilution method; assay type: functional; outline: as §2
Bacillus cereus [32] = experiment: Antibacterial activity against Bacillus cereus clinical isolate after 24 hrs by micro dilution method; assay type: functional; outline: as §3

| MIC (Aspergillus fumigatus [2]) [µM] | MIC (Micrococcus flavus [3]) [µM] | MIC (Talaromyces funiculosus [5]) [µM] | MIC (Enterobacter cloacae [7]) [µM] | MIC (Staphylococcus aureus [10]) [µM] | MIC (Escherichia coli [11]) [µM] | MIC (Salmonella typhimurium [18]) [µM] | MIC (Aspergillus flavus [19]) [µM] | MIC (Aspergillus niger [20]) [µM] | Structure (SMILES) | MFC (Talaromyces funiculosus [1]) [µM] | MFC (Aspergillus flavus [4]) [µM] | MFC (Aspergillus fumigatus [6]) [µM] | MFC (Trichoderma viride [8]) [µM] | MBC (Pseudomonas aeruginosa [9]) [µM] | MBC (Listeria monocytogenes [12]) [µM] | MBC (Staphylococcus aureus [13]) [µM] | MBC (Bacillus cereus [14]) [µM] | MBC (Enterobacter cloacae [15]) [µM] | MFC (Aspergillus niger [16]) [µM] | MBC (Salmonella typhimurium [17]) [µM] | further results |
| --- | --- | --- | --- | --- | --- | --- | --- | --- | --- | --- | --- | --- | --- | --- | --- | --- | --- | --- | --- | --- | --- |
| 250 (≈ 99.6 µg/mL) | 630 (≈ 251 µg/mL) | 130 (≈ 51.8 µg/mL) | 500 (≈ 199 µg/mL) | 250 (≈ 99.6 µg/mL) | 130 (≈ 51.8 µg/mL) | 500 (≈ 199 µg/mL) | 130 (≈ 51.8 µg/mL) | 130 (≈ 51.8 µg/mL) | CCCCn1c(Cc2cc(OC)c(OC)cc2S(=O)(=O)N(C)C)n[nH]c1=O | 250 (≈ 99.6 µg/mL) | 380 (≈ 151 µg/mL) | 250 (≈ 99.6 µg/mL) | 60 (≈ 23.9 µg/mL) | 380 (≈ 151 µg/mL) | 380 (≈ 151 µg/mL) | 500 (≈ 199 µg/mL) | 760 (≈ 303 µg/mL) | 760 (≈ 303 µg/mL) | 380 (≈ 151 µg/mL) | 760 (≈ 303 µg/mL) | MFC (Aspergillus versicolor [21]): 380 µM (≈ 151 µg/mL); MBC (Micrococcus flavus [22]): 630 µM (≈ 251 µg/mL); MBC (Escherichia coli [23]): 250 µM (≈ 99.6 µg/mL); MFC (Fulvia fulva [24]): 250 µM (≈ 99.6 µg/mL); MIC (Penicillium ochrochloron [25]): 130 µM (≈ 51.8 µg/mL); MFC (Penicillium ochrochloron [26]): 380 µM (≈ 151 µg/mL); MIC (Aspergillus versicolor [27]): 130 µM (≈ 51.8 µg/mL); MIC (Pseudomonas aeruginosa [28]): 380 µM (≈ 151 µg/mL); MIC (Listeria monocytogenes [29]): 380 µM (≈ 151 µg/mL); MIC (Trichoderma viride [30]): 30 µM (≈ 12 µg/mL); MIC (Fulvia fulva [31]): 250 µM (≈ 99.6 µg/mL); MIC (Bacillus cereus [32]): 250 µM (≈ 99.6 µg/mL) |
| 250 (≈ 99.6 µg/mL) | 390 (≈ 155 µg/mL) | 130 (≈ 51.8 µg/mL) | 250 (≈ 99.6 µg/mL) | 390 (≈ 155 µg/mL) | 130 (≈ 51.8 µg/mL) | 250 (≈ 99.6 µg/mL) | 250 (≈ 99.6 µg/mL) | 250 (≈ 99.6 µg/mL) | COc1cc(Cc2n[nH]c(=O)n2C(C)(C)C)c(S(=O)(=O)N(C)C)cc1OC | 250 (≈ 99.6 µg/mL) | 380 (≈ 151 µg/mL) | 380 (≈ 151 µg/mL) | 250 (≈ 99.6 µg/mL) | 390 (≈ 155 µg/mL) | 390 (≈ 155 µg/mL) | 390 (≈ 155 µg/mL) | 780 (≈ 311 µg/mL) | 250 (≈ 99.6 µg/mL) | 380 (≈ 151 µg/mL) | 250 (≈ 99.6 µg/mL) | MFC (Aspergillus versicolor [21]): 380 µM (≈ 151 µg/mL); MBC (Micrococcus flavus [22]): 390 µM (≈ 155 µg/mL); MBC (Escherichia coli [23]): 250 µM (≈ 99.6 µg/mL); MFC (Fulvia fulva [24]): 250 µM (≈ 99.6 µg/mL); MIC (Penicillium ochrochloron [25]): 250 µM (≈ 99.6 µg/mL); MFC (Penicillium ochrochloron [26]): 380 µM (≈ 151 µg/mL); MIC (Aspergillus versicolor [27]): 250 µM (≈ 99.6 µg/mL); MIC (Pseudomonas aeruginosa [28]): 390 µM (≈ 155 µg/mL); MIC (Listeria monocytogenes [29]): 390 µM (≈ 155 µg/mL); MIC (Trichoderma viride [30]): 30 µM (≈ 12 µg/mL); MIC (Fulvia fulva [31]): 250 µM (≈ 99.6 µg/mL); MIC (Bacillus cereus [32]): 250 µM (≈ 99.6 µg/mL) |
